# From ChEMBL document CHEMBL2021781, “Dual targeting of histone deacetylase and topoisomerase II with novel bifunctional inhibitors” (J Med Chem, 2012)
# Activity calls are given as the source filed them. The calls are words filed in the database; no cut-off is given here.
# Tests used:
# [1] = target: Histone deacetylase (HDAC1 and HDAC2) (Homo sapiens, UniProt Q13547+Q92769); assay: Inhibition of HDAC1/2 in human HeLa cell nuclear extract using Fluor de Lys as substrate after 15 mins by fluorometric analysis; assay type: protein assay
# [2] = target: T1, Protein deacetylase HDAC6 (Homo sapiens, UniProt Q9UBN7); assay: Inhibition of HDAC6 in human HeLa cell nuclear extract using Fluor de Lys as substrate after 15 mins by fluorometric analysis
# T1 sequence (Q9UBN7 whole entry): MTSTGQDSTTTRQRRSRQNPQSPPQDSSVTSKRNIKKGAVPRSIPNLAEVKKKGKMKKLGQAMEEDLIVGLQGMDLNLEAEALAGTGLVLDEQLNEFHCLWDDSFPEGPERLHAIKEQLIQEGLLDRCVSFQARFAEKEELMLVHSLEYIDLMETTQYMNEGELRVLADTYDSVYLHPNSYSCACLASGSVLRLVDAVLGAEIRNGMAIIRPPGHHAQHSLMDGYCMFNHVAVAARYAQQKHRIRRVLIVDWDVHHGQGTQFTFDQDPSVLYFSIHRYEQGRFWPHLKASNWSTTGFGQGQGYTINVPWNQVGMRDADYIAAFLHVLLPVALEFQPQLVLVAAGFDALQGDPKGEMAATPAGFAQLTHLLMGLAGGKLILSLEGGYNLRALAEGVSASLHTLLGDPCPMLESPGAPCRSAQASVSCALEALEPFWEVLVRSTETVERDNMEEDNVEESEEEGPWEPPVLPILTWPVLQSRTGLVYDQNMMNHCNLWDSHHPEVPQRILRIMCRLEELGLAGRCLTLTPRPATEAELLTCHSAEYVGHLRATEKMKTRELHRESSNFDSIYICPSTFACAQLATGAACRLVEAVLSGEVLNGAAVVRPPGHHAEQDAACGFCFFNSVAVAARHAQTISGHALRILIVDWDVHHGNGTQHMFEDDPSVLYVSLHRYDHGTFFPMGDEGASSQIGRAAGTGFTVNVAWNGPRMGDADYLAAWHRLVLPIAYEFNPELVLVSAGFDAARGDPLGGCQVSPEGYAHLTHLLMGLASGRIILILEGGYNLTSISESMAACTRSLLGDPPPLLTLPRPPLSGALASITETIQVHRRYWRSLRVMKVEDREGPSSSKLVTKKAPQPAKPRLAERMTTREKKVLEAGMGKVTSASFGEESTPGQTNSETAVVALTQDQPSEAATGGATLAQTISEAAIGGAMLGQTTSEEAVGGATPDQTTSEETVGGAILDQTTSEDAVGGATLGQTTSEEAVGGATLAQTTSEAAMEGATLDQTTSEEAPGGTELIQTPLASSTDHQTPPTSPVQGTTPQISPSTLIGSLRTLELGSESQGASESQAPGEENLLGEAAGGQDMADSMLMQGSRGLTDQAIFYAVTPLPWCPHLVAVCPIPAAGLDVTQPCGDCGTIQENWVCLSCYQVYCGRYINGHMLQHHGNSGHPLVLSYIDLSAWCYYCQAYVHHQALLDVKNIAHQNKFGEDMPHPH
# [3] = target: T2, Histone deacetylase 8 (Homo sapiens, UniProt Q9BY41); assay: Inhibition of HDAC8 in human HeLa cell nuclear extract using Fluor de Lys as substrate after 15 mins by fluorometric analysis
# T2 sequence (Q9BY41 whole entry): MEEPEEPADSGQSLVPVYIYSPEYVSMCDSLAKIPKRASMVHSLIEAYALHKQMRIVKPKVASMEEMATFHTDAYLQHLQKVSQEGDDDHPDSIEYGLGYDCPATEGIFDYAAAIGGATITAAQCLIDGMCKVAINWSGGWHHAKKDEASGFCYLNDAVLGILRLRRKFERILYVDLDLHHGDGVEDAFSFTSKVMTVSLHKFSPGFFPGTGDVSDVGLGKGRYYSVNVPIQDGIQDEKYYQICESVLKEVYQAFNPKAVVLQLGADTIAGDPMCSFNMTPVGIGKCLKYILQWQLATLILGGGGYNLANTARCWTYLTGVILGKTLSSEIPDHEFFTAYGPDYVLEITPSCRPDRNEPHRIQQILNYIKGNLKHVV
# [4] = system: DU-145; assay: Antiproliferative activity against human DU145 cells after 72 hrs by MTS assay; assay type: functional, cell-based; conditions: DU-145, 72 h
# Procedure, shortened: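 DU-145 cells passaged 24 h before dosing and exposed 72 h; compounds from 10 mM DMSO stocks; controls given media with 0.1% DMSO; 37°C, 5% CO2. Viability read by MTS assay, with Trypan Blue staining also used. IC50 from the average of two experiments, each run in triplicate.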
# [5] = system: SK-MES-1; assay: Antiproliferative activity against human SKMES1 cells after 72 hrs by MTS assay; assay type: functional, cell-based; conditions: SK-MES-1, 72 h
# [6] = target: T3, Protein deacetylase HDAC6 (Homo sapiens) (UniProt Q9UBN7); assay: Inhibition of HDAC6-mediated tubulin acetylation in human DU145 cells at 130 nM after 4 hrs by Western blot analysis; assay type: cell-based; conditions: DU-145
# T3 sequence (whole entry): T1 sequence (Q9UBN7 whole entry)
# Procedure, shortened: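 DU-145 cells passaged 24 h before dosing, then treated 4 h, with no more than 0.1% DMSO including controls. Lysis in RIPA buffer with protease inhibitors, protein quantified against a BSA standard, SDS-PAGE and transfer. Blots probed with rabbit anti-tubulin and mouse anti-acetyl tubulin, read by near-infrared imaging at 700/800 nm.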
# [7] = target: DNA topoisomerase 2-alpha (Homo sapiens) (UniProt P11388); assay: Inhibition of topoisomerase 2 in human DU145 cells assessed as stabilization of enzyme-DNA cleavage complex at 130 nM after 30 mins by immunoblot analysis relative to control; assay type: cell-based; conditions: DU-145
# DNA topoisomerase 2-alpha (Homo sapiens), sequence (P11388 whole entry): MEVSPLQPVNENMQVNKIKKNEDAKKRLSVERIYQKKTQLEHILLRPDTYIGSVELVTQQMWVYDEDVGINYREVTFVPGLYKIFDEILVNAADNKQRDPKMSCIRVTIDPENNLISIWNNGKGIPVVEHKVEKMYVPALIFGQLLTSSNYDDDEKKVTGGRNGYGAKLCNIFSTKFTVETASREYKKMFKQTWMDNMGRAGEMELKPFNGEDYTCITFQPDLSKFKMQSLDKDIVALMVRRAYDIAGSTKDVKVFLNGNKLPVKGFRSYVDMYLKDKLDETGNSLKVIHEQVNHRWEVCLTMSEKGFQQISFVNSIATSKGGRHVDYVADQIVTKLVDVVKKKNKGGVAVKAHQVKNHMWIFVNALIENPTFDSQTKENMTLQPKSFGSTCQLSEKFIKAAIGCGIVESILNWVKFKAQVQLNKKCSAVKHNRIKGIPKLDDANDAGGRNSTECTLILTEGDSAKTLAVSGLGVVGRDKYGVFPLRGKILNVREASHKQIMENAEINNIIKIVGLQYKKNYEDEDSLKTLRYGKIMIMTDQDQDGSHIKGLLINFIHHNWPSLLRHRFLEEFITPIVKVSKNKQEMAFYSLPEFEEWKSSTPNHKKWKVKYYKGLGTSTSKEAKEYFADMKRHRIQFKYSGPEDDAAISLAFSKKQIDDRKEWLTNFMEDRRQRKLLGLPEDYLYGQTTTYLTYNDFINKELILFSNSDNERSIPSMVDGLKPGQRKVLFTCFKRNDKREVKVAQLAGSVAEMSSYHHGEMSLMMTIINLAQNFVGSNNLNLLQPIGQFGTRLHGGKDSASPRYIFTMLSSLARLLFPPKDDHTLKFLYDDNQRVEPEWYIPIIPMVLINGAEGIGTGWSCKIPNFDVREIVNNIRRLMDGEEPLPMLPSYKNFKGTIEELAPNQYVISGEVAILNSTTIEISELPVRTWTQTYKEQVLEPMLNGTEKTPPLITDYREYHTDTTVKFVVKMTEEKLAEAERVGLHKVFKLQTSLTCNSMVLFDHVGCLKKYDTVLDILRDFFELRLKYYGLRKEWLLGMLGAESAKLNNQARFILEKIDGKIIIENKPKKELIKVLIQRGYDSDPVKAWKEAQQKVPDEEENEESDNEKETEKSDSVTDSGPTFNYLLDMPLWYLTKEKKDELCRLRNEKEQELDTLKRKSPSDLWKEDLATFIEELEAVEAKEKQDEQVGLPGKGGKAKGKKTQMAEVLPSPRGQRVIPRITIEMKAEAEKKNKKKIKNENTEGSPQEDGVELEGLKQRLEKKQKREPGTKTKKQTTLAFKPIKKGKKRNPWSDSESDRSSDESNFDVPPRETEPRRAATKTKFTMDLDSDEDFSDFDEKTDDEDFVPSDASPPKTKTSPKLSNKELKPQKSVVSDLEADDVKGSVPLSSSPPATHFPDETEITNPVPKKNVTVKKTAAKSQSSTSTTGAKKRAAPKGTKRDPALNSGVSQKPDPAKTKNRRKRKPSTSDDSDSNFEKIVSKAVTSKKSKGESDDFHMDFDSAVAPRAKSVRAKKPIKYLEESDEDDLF
# Procedure, shortened: (§1)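 DU-145 cells dosed 30 min or 72 h; controls given 0.1% DMSO. 72 h samples equalized to the 30 min cell count before lysis in 1% sarkosyl. Lysates spun on a CsCl gradient at 31,000 RPM, room temperature, 12 h. Fractions holding Topo II–DNA complexes found by A260, slot-blotted onto nitrocellulose, and immunoblotted for Topo II.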
# [8] = target: DNA topoisomerase 2-alpha (Homo sapiens) (UniProt P11388); assay: Inhibition of topoisomerase 2 in human DU145 cells assessed as stabilization of enzyme-DNA cleavage complex at 130 nM after 72 hrs by immunoblot analysis; assay type: cell-based; conditions: DU-145; procedure, shortened: as §1
# [9] = Drug uptake in human DU145 cell perinuclear region at 1 uM after 4 hrs by confocal microscopic analysis; assay type: ADME, cell-based; conditions: du-145, 4 h
# Procedure, shortened: (§2)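 Cells plated on glass coverslips 24 h ahead, then given fresh media with compound at 1 μM for 4 h. After a PBS wash, coverslips were mounted and intracellular distribution imaged by confocal microscopy, excitation 488 nm. Done in DU-145 cells, with A549 lung tumor cells also examined.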
# [10] = Drug uptake in human DU145 cell cytosol at 1 uM after 4 hrs by confocal microscopic analysis; assay type: ADME, cell-based, DU-145; procedure, shortened: as §2
# [11] = Drug uptake in human A549 cell perinuclear region at 1 uM after 4 hrs by confocal microscopic analysis; assay type: ADME, cell-based; conditions: a549, 4 h; procedure, shortened: as §2
# [12] = Drug uptake in human A549 cell cytosol at 1 uM after 4 hrs by confocal microscopic analysis; assay type: ADME, cell-based; procedure, shortened: as §2
# [13] = target: Histone deacetylase (Homo sapiens) (UniProt Q13547+O15379+Q9UBN7+Q92769+Q9UQL6+Q8WUI4+Q9BY41+Q96DB2+P56524+Q9UKV0+Q969S8); conditions: DU-145, 0.5 to 1 uM
structure (smiles),measurement,setting,value
COc1cccc2c1C(=O)c1c(O)c3c(c(O)c1C2=O)C[C@@](O)(C(C)=O)C[C@@H]3O[C@H]1C[C@H](NCc2ccc(NC(=O)CCCCCCC(=O)NO)cc2)[C@H](O)[C@H](C)O1,IC50,[1],64.7 nM
same,IC50,[2],20 nM
same,IC50,[3],220 nM
same,IC50,[4],130 nM
same,IC50,[5],470 nM
same,inhibition,[6],Active
same,inhibition,[7],inactive
same,inhibition,[8],Active
same,Drug uptake,[9],Active
same,Drug uptake,[10],Active
same,Drug uptake,[11],Active
same,Drug uptake,[12],Active
same,inhibition,[13],Active
